Activity calls are given as the source filed them. The rule behind the calls is not given here.
Assays:
Rattus norvegicus [1] = test: Antihyperglycemic activity in Charles Foster/Wistar albino rat assessed as reduction in blood glucose level at 100 mg/kg, po administered 30 mins before sucrose challenge; format: functional
Method in brief: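 Male Charles Foster/Wistar rats, 160 ± 20 g, fasted 16 h; animals with glucose 60–80 mg/dl used, 5–6 per group. Given 100 mg/kg orally as suspension in 1.0% gum acacia (controls vehicle alone). Sucrose 10.0 g/kg orally 30 min later. Glucometer readings at 30, 60, 90, 120 min. Percent activity derived from AUC of treated versus control groups.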

Mus musculus [2] = species: Mus musculus; test: Antihyperglycemic activity in C57BL/Ks db/db mouse assessed as reduction in blood glucose level measured after 3 days relative to control; format: functional
Rattus norvegicus [3] = test: Antihyperglycemic activity against sucrose challenged streptozotocin-induced diabetic Sprague-Dawley albino rat assessed as reduction in blood glucose level at 100 mg/kg, po administered 30 mins before sucrose challenge measured after 5 hrs; format: functional
Method in brief: (§1)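 Male Sprague Dawley rats, 160 ± 20 g, fasted overnight, given streptozotocin 60 mg/kg ip in 100 mM citrate pH 4.5. Rats with glucose 144–270 mg/dl at 48 h count as diabetic, 5–6 per group. Dosed 100 mg/kg orally in 1.0% gum acacia. Sucrose 2.5 g/kg given 30 min later. Glucose read at 30–300 min and 24 h. Non-responders excluded.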

[4] = target: T1, Tyrosine-protein phosphatase non-receptor type 1 (Homo sapiens) (UniProt P18031); test: Inhibition of protein tyrosine phosphatase-1B at 10 uM incubated for 10 mins using pNPP substrate by modified Goldstein method; set-up: Activity: scale not given: the % may be the effect or the level left
T1 sequence (whole entry): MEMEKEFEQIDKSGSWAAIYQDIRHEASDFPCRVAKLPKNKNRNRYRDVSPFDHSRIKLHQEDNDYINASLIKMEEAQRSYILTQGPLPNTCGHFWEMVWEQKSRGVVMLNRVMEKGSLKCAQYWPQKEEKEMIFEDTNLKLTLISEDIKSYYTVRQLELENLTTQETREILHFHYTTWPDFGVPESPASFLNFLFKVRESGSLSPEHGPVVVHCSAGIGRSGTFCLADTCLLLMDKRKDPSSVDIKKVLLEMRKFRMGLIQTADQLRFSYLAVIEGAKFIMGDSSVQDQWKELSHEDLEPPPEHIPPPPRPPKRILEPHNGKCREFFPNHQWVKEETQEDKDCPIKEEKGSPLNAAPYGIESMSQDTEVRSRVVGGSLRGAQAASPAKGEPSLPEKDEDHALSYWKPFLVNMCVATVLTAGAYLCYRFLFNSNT
Method in brief: (§2)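 PTP-1B: compound preincubated 10 min with enzyme, with or without 0.01% Triton X-100. Then 10 mM pNPP in 50 mM HEPES pH 7.0 with 1 mM DTT and 2 mM EDTA, 30 min at 37 °C. Stopped with 0.1 N NaOH; absorbance read at 410 nm. p-Nitrophenolate calculated using ε 1.78 × 10⁴ M⁻¹cm⁻¹. Sodium orthovanadate used as reference.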

[5] = target: T2, Tyrosine-protein phosphatase non-receptor type 1 (Homo sapiens, UniProt P18031); test: Inhibition of protein tyrosine phosphatase-1B at 10 uM incubated for 10 mins using pNPP substrate in presence of 0.01% Triton X-100 by modified Goldstein method; method in brief: as §2
T2 sequence (P18031 whole entry): T1 sequence (whole entry)

[6] = target: T2, Tyrosine-protein phosphatase non-receptor type 1; test: Inhibition of protein tyrosine phosphatase-1B at 10 uM incubated for 10 mins using pNPP substrate in absence of Triton X-100 by modified Goldstein method; method in brief: as §2
Rattus norvegicus [7] = test: Antihyperglycemic activity against sucrose challenged streptozotocin-induced diabetic Sprague-Dawley albino rat assessed as reduction in blood glucose level at 7.5 mg/kg, po administered 30 mins before sucrose challenge; format: functional
Method in brief: (§3)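 Streptozotocin-diabetic Sprague Dawley rats: streptozotocin 60 mg/kg ip in citrate pH 4.5; rats at 144–270 mg/dl after 48 h used. Oral doses of 7.5–100 mg/kg in 1.0% gum acacia, then sucrose 2.5 g/kg. Glucose measured at 30, 60, 90, 120, 180, 240, 300 and 1440 min. ED50 taken from dose response. Mean ± SD, n = 5; Dunnett's test.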

[8] = target: Dipeptidyl peptidase 4 (Homo sapiens) (UniProt P27487); test: Inhibition of DPP4 assessed as rate of substrate cleavage using Gly-Pro-AMC substrate by spectrofluorometry
Sequence of Dipeptidyl peptidase 4 (Homo sapiens) (P27487 whole entry, looked up): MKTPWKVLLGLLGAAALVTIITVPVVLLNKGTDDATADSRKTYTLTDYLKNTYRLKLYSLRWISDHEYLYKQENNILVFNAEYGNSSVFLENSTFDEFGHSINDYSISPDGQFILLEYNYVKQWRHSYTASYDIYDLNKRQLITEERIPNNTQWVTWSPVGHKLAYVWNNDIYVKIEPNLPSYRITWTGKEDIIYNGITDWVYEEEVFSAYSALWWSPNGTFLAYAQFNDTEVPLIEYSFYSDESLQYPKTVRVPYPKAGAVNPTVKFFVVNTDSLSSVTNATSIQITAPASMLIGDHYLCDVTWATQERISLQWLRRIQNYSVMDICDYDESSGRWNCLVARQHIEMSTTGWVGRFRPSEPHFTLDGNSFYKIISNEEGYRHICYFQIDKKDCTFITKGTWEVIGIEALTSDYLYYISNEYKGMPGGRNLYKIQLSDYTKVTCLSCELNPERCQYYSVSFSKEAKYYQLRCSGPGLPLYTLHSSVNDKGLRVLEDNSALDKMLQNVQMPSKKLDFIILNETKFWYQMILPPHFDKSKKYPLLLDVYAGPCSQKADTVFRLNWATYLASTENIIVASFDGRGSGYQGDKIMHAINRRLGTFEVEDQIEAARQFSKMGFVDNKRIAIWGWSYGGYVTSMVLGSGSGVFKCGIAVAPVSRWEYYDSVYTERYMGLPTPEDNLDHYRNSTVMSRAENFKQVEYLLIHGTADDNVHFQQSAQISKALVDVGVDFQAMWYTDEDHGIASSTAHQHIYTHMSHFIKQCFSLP
Method in brief: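 DPP-IV activity read by fluorescence at 37 °C, excitation 355 nm and emission 460 nm. Initial rate calculated over the first 15 min as increase in fluorescence intensity.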

Mus musculus [9] = test: Antidyslipidemic activity in C57BL/Ks db/db mouse assessed as plasma HDL-cholesterol level at 100 mg/kg, po; format: functional
Method in brief: (§4)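 db/db mice (C57BL/KsBom, 12–18 weeks, 5 male and 5 female) dosed orally at 100 mg/kg in 1.0% gum acacia. Blood collected on day 8 for serum lipids. Mean ± SD, n = 5, against vehicle-treated db/db controls; Dunnett's test.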

Rattus norvegicus [10] = test: Antihyperglycemic activity against sucrose challenged streptozotocin-induced diabetic Sprague-Dawley albino rat assessed as reduction in blood glucose level at 100 mg/kg, po administered 30 mins before sucrose challenge; format: functional; method in brief: as §1
Mus musculus [11] = test: Antidyslipidemic activity in C57BL/Ks db/db mouse assessed as reduction in plasma cholesterol level at 100 mg/kg, po; format: functional; method in brief: as §4
Mus musculus [12] = test: Antidyslipidemic activity in C57BL/Ks db/db mouse assessed as reduction in plasma triglyceride level at 100 mg/kg, po; format: functional; method in brief: as §4
Rattus norvegicus [13] = test: Antihyperglycemic activity against sucrose challenged streptozotocin-induced diabetic Sprague-Dawley albino rat assessed as reduction in blood glucose level at 100 mg/kg, po administered 30 mins before sucrose challenge measured after 24 hrs; format: functional; method in brief: as §1
Mus musculus [14] = test: Antihyperglycemic activity in C57BL/Ks db/db mouse assessed as reduction in blood glucose level at 100 mg/kg, po measured 6 days post dose by postprandial glucose tolerance test; format: functional; settings: 144 h
Method in brief: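 C57BL/KsBom-db mice, 12–18 weeks, 40–50 g, 5 male and 5 female, at 23 °C with 12/12 h light cycle. Treated orally at 100 mg/kg, vehicle 1.0% gum acacia. Day 6 postprandial test: glucose at −0.5 h and 0 h, then at 1, 2, 3, 4 and 6 h after dosing.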

Rattus norvegicus [15] = test: Antihyperglycemic activity against sucrose challenged streptozotocin-induced diabetic Sprague-Dawley albino rat assessed as reduction in blood glucose level at 15 mg/kg, po administered 30 mins before sucrose challenge; format: functional; method in brief: as §3
Rattus norvegicus [16] = test: Antihyperglycemic activity against sucrose challenged streptozotocin-induced diabetic Sprague-Dawley albino rat assessed as reduction in blood glucose level at 25 mg/kg, po administered 30 mins before sucrose challenge; format: functional; method in brief: as §3
Mus musculus [17] = test: Antihyperglycemic activity in C57BL/Ks db/db mouse assessed as reduction in blood glucose level at 100 mg/kg, po measured 10 days post dose by postprandial glucose tolerance test; format: functional; settings: 240 h, in the assay text read “oral glucose tolerance test” for “postprandial glucose tolerance test”
Method in brief: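 db/db mice (C57BL/KsBom, 12–18 weeks, 40–50 g) given 100 mg/kg orally, vehicle 1.0% gum acacia. Day 10 OGTT after overnight fast: glucose at −30 min and drug given, then glucose at 0 min. Glucose 3 g/kg given, with readings at 30, 60, 90 and 120 min.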

Rattus norvegicus [18] = test: Antihyperglycemic activity against sucrose challenged streptozotocin-induced diabetic Sprague-Dawley albino rat assessed as reduction in blood glucose level at 50 mg/kg, po administered 30 mins before sucrose challenge; format: functional; method in brief: as §3
Rattus norvegicus [19] = test: Antihyperglycemic activity against sucrose challenged streptozotocin-induced diabetic Sprague-Dawley albino rat assessed as reduction in blood glucose level administered orally 30 mins before sucrose challenge; format: functional; settings: po; method in brief: as §3

Structure (SMILES) | IC50 [5] [µM] | IC50 [6] [µM] | inhibition [4] [%] | inhibition in vivo at 100 mg/kg (Rattus norvegicus [1]) [%] | inhibition in vivo at 100 mg/kg (Rattus norvegicus [3]) [%] | inhibition in vivo at 100 mg/kg (Rattus norvegicus [13]) [%] | also measured
Cc1ccc(S(=O)(=O)NC(=O)NN2CC3CCCC3C2)cc1 (stereo unspecified) [GLICLAZIDE] |  |  |  | 44.8 | 27.7 |  | inhibition (INH) (Mus musculus [2]): 17.4%
COc1ccc(-c2cc(-c3ccccc3)no2)c(OCC2CO2)c1 (stereo unspecified) | 31.3 | 31.1 |  | 10.7 |  |  | Activity [4]: 11.8%
CCN(CC)CCCOc1cc(OC)ccc1-c1cc(-c2ccccc2)no1 | 28.2 | 28 | 21.8 | 14.3 | 7.8 | 9.2 | 
COc1ccc(Cl)cc1C(=O)NCCc1ccc(S(=O)(=O)NC(=O)NC2CCCCC2)cc1 [GLYBURIDE] |  |  |  | 33.9 | 32.8 |  | inhibition (INH) (Mus musculus [2]): 13.6%
CN(C)C(=N)NC(=N)N [METFORMIN] |  |  |  | 12.9 |  | 20.2 | inhibition (INH) (Mus musculus [2]): 11.2%
COc1ccc(-c2cc(-c3ccccc3)no2)c(O)c1 | 27.6 | 27.5 | 21.8 | 9.8 |  |  | 
CCCCN(C)CCCOc1cc(OC)ccc1-c1cc(-c2ccccc2)no1 | 37.5 | 37.3 | 14.4 | 15 | 12.6 | 14.2 | 
COc1ccc(-c2cc(-c3ccccc3)no2)c(OCCCCl)c1 | 56.9 | 56.8 | 9 | 9.24 |  |  | 
CCOC(=O)CCCOc1cc(OC)ccc1-c1cc(-c2ccccc2)no1 | 26.7 | 26.7 | 20.1 | 4.6 |  |  | 

Further molecules by falling IC50 [5], results first:

IC50 [5] [µM] | IC50 [6] [µM] | inhibition [4] [%] | Structure (SMILES) | inhibition in vivo at 100 mg/kg (Rattus norvegicus [1]) [%] | inhibition in vivo at 100 mg/kg (Rattus norvegicus [3]) [%] | inhibition in vivo at 100 mg/kg (Rattus norvegicus [13]) [%] | also measured
25.3 | 25.3 | 22.3 | COc1ccc(-c2cc(-c3ccccc3)no2)c(OCCCN(C)C)c1 | 11.8 |  |  | 
24.3 | 24.2 | 33.5 | COc1ccc(-c2cc(-c3ccccc3)no2)c(OCCN(C)C)c1 | 16.8 | 15.3 | 15.9 | 
22.4 | 22.3 |  | COc1ccc(-c2cc(-c3ccccc3)no2)c(OCCCC(=O)O)c1 | 14.2 | 14.9 | 14.2 | Activity [4]: 24.4%
9.3 | 9.1 |  | COc1ccc(-c2cc(-c3ccccc3)no2)c(OCC(=O)O)c1 | 11.7 |  |  | Activity [4]: 75.2%
6.89 | 4.3 |  | CCN(CC)CC(O)COc1cc(OC)ccc1-c1cc(-c2ccccc2)no1 (stereo unspecified) | 13.8 | 11.6 | 11.4 | Activity [4]: 82.8%
5.44 | 5.5 | 89.4 | COc1ccc(-c2cc(-c3ccccc3)no2)c(OCCN(C(C)C)C(C)C)c1 | 21.7 | 11.4 | 9.7 | inhibition [8]: inactive
5.35 | 5.25 | 79.3 | CCOC(=O)COc1cc(OC)ccc1-c1cc(-c2ccccc2)no1 | 10.4 |  |  | 
4.42 | 4.4 | 89.5 | COc1ccc(-c2cc(-c3ccccc3)no2)c(OCCCN2CCCCC2)c1 | 20.8 | 14.7 | 15 | inhibition [8]: inactive
3.46 | 3.5 | 82.7 | COc1ccc(-c2cc(-c3ccccc3)no2)c(OCCCN2CCCC2)c1 | 21.2 | 13.4 | 11.2 | inhibition [8]: inactive
3.31 | 6.8 |  | COc1ccc(-c2cc(-c3ccccc3)no2)c(OCC(O)CN2CCCCC2)c1 (stereo unspecified) | 17 | 15.8 | 16.8 | Activity [4]: 85.9%
2.9 | 2.97 | 94.7 | CCN(CC)CCOc1cc(OC)ccc1-c1cc(-c2ccccc2)no1 | 29.9 | 26.9 | 25.7 | inhibition in vivo at 7.5 mg/kg (Rattus norvegicus [7]): 10.3%; inhibition [8]: inactive; Activity (Mus musculus [9]): 3.9%; inhibition in vivo at 100 mg/kg (Rattus norvegicus [10]): 25.4%; inhibition (INH) (Mus musculus [2]): 21%; inhibition in vivo at 100 mg/kg (Mus musculus [11]): -14.5%; inhibition in vivo at 100 mg/kg (Mus musculus [12]): -12%; inhibition in vivo at 100 mg/kg (Mus musculus [14]): 22.6%; inhibition in vivo at 15 mg/kg (Rattus norvegicus [15]): 15.5%; inhibition in vivo at 25 mg/kg (Rattus norvegicus [16]): 19.5%; inhibition in vivo at 100 mg/kg (Mus musculus [17]): 21.5%; inhibition in vivo at 50 mg/kg (Rattus norvegicus [18]): 21.7%; ED50 (Rattus norvegicus [19]): 45.3 mg/kg
2.61 | 2.5 | 82.9 | COc1ccc(-c2cc(-c3ccccc3)no2)c(OCCN2CCOCC2)c1 | 2.8 |  |  | 
1.51 | 1.5 | 99.2 | COc1ccc(-c2cc(-c3ccccc3)no2)c(OCCN2CCCC2)c1 | 36.9 | 27.7 | 28.7 | inhibition in vivo at 7.5 mg/kg (Rattus norvegicus [7]): 11.5%; inhibition [8]: inactive; Activity (Mus musculus [9]): 3%; inhibition in vivo at 100 mg/kg (Rattus norvegicus [10]): 27.7%; inhibition (INH) (Mus musculus [2]): 22.8%; inhibition in vivo at 100 mg/kg (Mus musculus [11]): -17.6%; inhibition in vivo at 100 mg/kg (Mus musculus [12]): -10.5%; inhibition in vivo at 100 mg/kg (Mus musculus [14]): 21.4%; inhibition in vivo at 15 mg/kg (Rattus norvegicus [15]): 13.7%; inhibition in vivo at 25 mg/kg (Rattus norvegicus [16]): 15.2%; inhibition in vivo at 100 mg/kg (Mus musculus [17]): 21.6%; inhibition in vivo at 50 mg/kg (Rattus norvegicus [18]): 18.5%; ED50 (Rattus norvegicus [19]): 54.8 mg/kg
